Measured values from ChEMBL document CHEMBL3751702, “Comprehensive Analysis of Structure-Activity Relationships of α-Ketoheterocycles as sn-1-Diacylglycerol Lipase α Inhibitors” (J Med Chem, 2015).

Biological target: T1, Diacylglycerol lipase-alpha (Homo sapiens, UniProt Q9Y4D2)
T1 sequence (Q9Y4D2 whole entry): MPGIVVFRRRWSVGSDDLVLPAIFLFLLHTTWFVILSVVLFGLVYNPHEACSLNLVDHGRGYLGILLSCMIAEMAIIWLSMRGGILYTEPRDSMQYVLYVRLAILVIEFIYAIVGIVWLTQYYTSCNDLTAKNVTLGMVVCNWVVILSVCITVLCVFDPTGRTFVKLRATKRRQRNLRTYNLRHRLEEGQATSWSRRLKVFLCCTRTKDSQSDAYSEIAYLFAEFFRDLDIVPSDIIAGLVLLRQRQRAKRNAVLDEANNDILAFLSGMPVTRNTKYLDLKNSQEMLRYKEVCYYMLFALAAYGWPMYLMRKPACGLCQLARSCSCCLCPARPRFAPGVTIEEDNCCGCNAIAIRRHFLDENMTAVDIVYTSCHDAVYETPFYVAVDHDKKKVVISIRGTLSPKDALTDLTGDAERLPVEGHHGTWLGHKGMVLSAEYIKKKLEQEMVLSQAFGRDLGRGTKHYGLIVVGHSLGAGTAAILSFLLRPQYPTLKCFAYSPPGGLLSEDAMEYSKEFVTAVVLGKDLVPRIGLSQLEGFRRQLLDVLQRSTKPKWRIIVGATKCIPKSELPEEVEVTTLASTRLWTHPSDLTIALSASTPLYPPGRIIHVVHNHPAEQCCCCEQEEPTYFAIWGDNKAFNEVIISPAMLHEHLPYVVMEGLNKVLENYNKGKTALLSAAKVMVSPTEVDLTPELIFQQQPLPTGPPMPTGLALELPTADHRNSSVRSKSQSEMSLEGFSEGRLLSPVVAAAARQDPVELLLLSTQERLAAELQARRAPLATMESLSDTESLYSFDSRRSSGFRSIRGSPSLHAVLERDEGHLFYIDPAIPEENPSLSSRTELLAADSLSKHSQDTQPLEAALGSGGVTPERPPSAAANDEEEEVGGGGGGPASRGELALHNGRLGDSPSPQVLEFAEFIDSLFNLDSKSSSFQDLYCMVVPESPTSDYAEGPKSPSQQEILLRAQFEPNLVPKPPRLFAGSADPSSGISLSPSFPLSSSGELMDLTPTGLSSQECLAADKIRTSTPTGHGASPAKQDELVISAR
Experiment: Inhibition of full-length human DAGLalpha expressed in HEK293T cell membranes using para-nitrophenylbutyrate by colorimetric assay
Assay type: cell-based, HEK-293T
How it was run: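 Membranes from HEK293T cells transiently transfected with full-length human DAGL-α (pcDNA3.1; PEI transfection, harvested at 72 h), diluted to 0.05 μg/μL final protein in 50 mM HEPES pH 7.2. Screen at 10 μM in duplicate; dose response by 10-fold serial dilution.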

SMILES: O=C(CCCCCc1ccccc1)c1nc2ccccc2o1
- IC50: 3630 nM

SMILES: CCCCC/C=C\C/C=C\C/C=C\C/C=C\CCCC(=O)c1nc2ncccc2o1
- IC50: 2400 nM

SMILES: O=C(CCCCCc1ccccc1)c1nc2ncccc2s1
- IC50: > 10000 nM

SMILES: O=C(CCCCCc1ccccc1)c1nc2cc(F)ccc2o1
- IC50: 1410 nM

SMILES: O=C(CCCCCc1ccccc1)c1nc2cccnc2o1
- IC50: 1700 nM

SMILES: O=C(CCCCCc1ccccc1)c1nc2ccccc2[nH]1
- IC50: 12000 nM

SMILES: O=C(CCCCCc1ccccc1)c1nc2cnccc2o1
- IC50: 204 nM

SMILES: O=C(CCCCCc1ccccc1)c1nc2ncccc2[nH]1
- IC50: 1230 nM

SMILES: CCCCCCCC/C=C\CCCCCCCC(=O)c1nc2ccccc2[nH]1
- IC50: 195 nM

SMILES: O=C(CCCCCc1ccccc1)c1nc2c(F)cccc2o1
- IC50: 117 nM

SMILES: O=C(CCCCCc1ccccc1)c1nc2ccccc2s1
- IC50: > 10000 nM
